# Assay outcomes from PubChem BioAssay.
# VIM-2 inhibitor – blocks Pseudomonas aeruginosa VIM-2 metallo-beta-lactamase; inhibition, % at 5.6 µM; AID 1527; purified VIM-2, nitrocefin hydrolysis, epi-absorbance fluorescence; 0.89% of 290,000 active;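 active = inhibition above the mean of all tested compounds plus 3 SD, cutoff set per screening run, cut at about 7.5% in these data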;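 also: red hydrolysis product quenches plate fluorescence so inhibitors raise well fluorescence; 0% = enzyme with DMSO and 100% = DMSO without enzyme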
# ARFGAP1 inhibitor – rat ARFGAP1 inhibition; Q62848; Arfgap1-stimulated ARF1 GTP hydrolysis, GDP FP detection; inhibition, % at 16.5 µM; 0.26% of 360,000 active; AID 651572;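 active = inhibition above a per-plate limit, mean inhibition of low control wells plus 3 SD, cut at about 25% in these data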;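 also: 0% = DMSO wells with enzyme and 100% = wells lacking Arfgap1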
# Target sequence (Q62848 1-136 limits assumed): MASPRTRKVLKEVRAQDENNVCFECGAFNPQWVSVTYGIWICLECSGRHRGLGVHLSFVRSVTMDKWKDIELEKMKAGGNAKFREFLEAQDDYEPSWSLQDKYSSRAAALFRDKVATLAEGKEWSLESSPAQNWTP
#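 System: truncated rat Arfgap1 GAP domain / Benchmarks: high control wells lacking Arfgap1, low control full reaction with DMSO / Times: compound-enzyme preincubation 20 min, reaction 120 min, detection 60 min, 25 °C / Repeats: one replicate per compound / Also added: human ARF1(Δ1-17)-GTP substrate / Measured by: Tracer-displacement fluorescence polarization with EDTA stop, 620/688 nm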
# IMP-1 inh – inhibitors of Pseudomonas aeruginosa IMP-1 metallo-beta-lactamase; inhibition, % at 5.6 µM; purified IMP-1, nitrocefin hydrolysis, epi-absorbance fluorescence; 0.45% of 290,000 active; AID 1556;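 active = inhibition above the mean plus 3 SD of all compounds in the same screening run, cut at about 4.5% in these data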;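 also: 0% = IMP-1 with DMSO and 100% = DMSO wells lacking enzyme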
#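 Assay system: purified IMP-1; Quantity: IMP-1 0.2 nM before substrate addition; Medium: HEPES buffer pH 7.1 with ZnSO4 and Brij 35; Incubation: 15 min enzyme–compound preincubation, then 25 min nitrocefin reaction, 25 °C; Signal: fluorescence quenching readout, ex 480/em 530 nm; Controls: DMSO with and without IMP-1; Repeats: singlicate testing.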
# PHOSPHO1 inh – inhibitors of human PHOSPHO1 phosphatase; Q8TCT1; inhibition, % at 13.3 µM; 1.1% of 290,000 active; recombinant PHOSPHO1, absorbance phosphatase assay; in the data active = inhibition above about 60%
# Target sequence (Q8TCT1 whole entry, looked up): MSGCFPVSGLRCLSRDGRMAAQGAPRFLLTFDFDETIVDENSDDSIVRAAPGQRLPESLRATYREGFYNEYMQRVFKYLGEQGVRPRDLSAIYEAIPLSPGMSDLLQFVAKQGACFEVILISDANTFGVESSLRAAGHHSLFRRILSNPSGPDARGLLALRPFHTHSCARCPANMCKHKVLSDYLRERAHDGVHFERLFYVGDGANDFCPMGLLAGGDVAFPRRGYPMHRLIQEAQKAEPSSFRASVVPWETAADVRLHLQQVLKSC
# ASAP1 GAP inh – ASAP1 ArfGAP inhibition; Q9ULH1; inhibition, % at 16.5 µM; 0.19% of 360,000 active; ASAP1-stimulated ARF1 GTP hydrolysis, GDP FP detection; AID 624377; in the data active = inhibition above about 25%;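 also: 0% = vehicle with enzyme and substrate and 100% = no enzyme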
# Calb FLC – affects C. albicans growth with fluconazole; C. albicans CaCi-2 + fluconazole, Alamar Blue growth, 48 h; growth inhibition, % (test concentration not listed); 0.57% of 300,000 active; AID 1979;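 active = growth inhibition above about 58% in most replicates, limit read from the data, passing the limit was not always enough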;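 also: all wells also contain fluconazole at 8 µg/ml as a sub-toxic cotreatment; 0% = median of DMSO wells and 100% = median of geldanamycin control wells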
# Active calls of the source: *; x = no result shown. Shown are actives, neighbours in structure and some others; about 2.6% of the full set was active somewhere.
SMILES,VIM-2 inhibitor,ARFGAP1 inhibitor,IMP-1 inh,PHOSPHO1 inh,ASAP1 GAP inh,Calb FLC
O=C1C(Cl)=C(Nc2ccccc2O)C(=O)N1c1ccccc1,9.3*,15.4,-5.1,60.5*,-8.3,8.7
COc1cccc(/C=C2\SC(=S)N(CCC(=O)NC3C=CS(=O)(=O)C3)C2=O)c1 (stereo unspecified),-0.2,-5.0,8.2*,7.5,2.7,x
Cc1ccc(OCc2nc3ccccc3n2C(C)C(=O)Nc2c(C)cccc2C)cc1 (stereo unspecified),x,2.5,x,x,11.9,x
COc1ccccc1N1CCN(C(=O)c2cc3c(=O)n(C)c4ccccc4c3n2C)CC1,8.8*,-5.7,-1.7,10.8,-1.6,8.1
COc1ccc(C(=O)NC(=S)NCc2ccccc2)cc1,-1.3,1.6,-1.3,62.2*,-0.8,-5.8
Cc1nc(CCNC(=O)CC2C(=O)NCCN2Cc2ccccc2)sc1C (stereo unspecified),-0.8,11.3,5.0*,51.6,7.8,-3.0
O[C@@H](Cc1ccccc1)[C@@H](/C=C/c1ccccc1)NCCc1ccccc1,x,0.2,x,x,7.2,x
CCCCSc1nc2sc3c(c2c(=O)[nH]1)CCC3,-2.7,-14.2,-3.0,3.6,4.2,28.6
Cc1c(C(=O)NN2CCN(C)CC2)cccc1[N+](=O)[O-],1.9,-9.3,-0.4,60.5*,4.0,-13.5
COc1cc(-c2nnc(SCc3cc(=O)oc4cc(C)ccc34)o2)cc(OC)c1OC,1.8,-5.7,-1.8,73.5*,3.5,31.6
O=C(NCCN1CCN(c2ccccc2F)CC1)c1cccn2c(=O)c3ccccc3nc12,-0.2,-0.9,-1.1,-0.4,3.1,-19.7
Cc1c(Cc2ccccc2)c(NCCCO)n2c(nc3ccccc32)c1C#N,2.0,10.7,-2.4,23.9,-7.6,0.4
CC1CCC/C(=N\NC(=S)NCc2ccccc2)C1 (stereo unspecified),-4.3,13.1,0.2,85.0*,5.7,-3.3
CC(Oc1ccc(Cl)cc1Cl)C(=O)NCCN1CCOCC1 (stereo unspecified),-3.9,-5.4,-0.2,-0.2,-5.8,-5.5
COc1cc(CNCc2ccccn2)ccc1OCc1ccc(Cl)c(Cl)c1,10.1*,1.1,-5.0,47.7,5.9,-15.6
O=C(C1=C(O)C(=O)N(Cc2cccnc2)C1c1cccc(Oc2ccccc2)c1)c1ccco1 (stereo unspecified),x,-15.1,x,x,-15.3,x
S=c1[nH]nc(-c2ccccc2)n1/N=C/c1cccs1,1.3,x,-1.7,38.1,x,104.7*
CC(c1ccc(Cl)cc1)n1c(-c2ccc3ccccc3n2)n[nH]c1=S (stereo unspecified),-5.8,0.7,-3.7,55.7,5.4,79.1*
C[C@@H]1CN([C@@H](C)CO)C(=O)CCCn2cc(nn2)CO[C@H]1CN(C)C(=O)Oc1ccccc1,x,5.5,x,x,-11.2,x
CCn1c(C)nc2cc(C(=O)NNC(=S)Nc3ccc(Cl)cc3Cl)ccc21,-1.9,17.3,-2.6,4.1,-2.8,95.3*
O=C(O)C1=C(C(=O)Nc2cccc(C(F)(F)F)c2)CCCC1,5.4,-5.8,18.2*,-3.0,6.3,-10.2
COc1ccc(C2CC(=O)C(c3ccc(C(F)(F)F)cc3)=CN2Cc2ccccc2)cc1 (stereo unspecified),x,5.4,x,x,-4.0,x
Clc1cccc(CON/C=N/c2ncnc3sccc23)c1,-1.1,5.9,0.2,28.7,16.3,12.3
O=[N+]([O-])c1ccc(C2CCCC/C2=N/OCc2ccc(F)cc2)c([N+](=O)[O-])c1 (stereo unspecified),-0.7,-2.2,-1.3,7.2,1.0,115.2*
COc1ccc2[nH]c3c(=O)n(CCCCC(=O)N4CCCC4)c(=S)[nH]c3c2c1,-1.4,11.2,-2.3,100.2*,6.9,13.6
SMILES,VIM-2 inhibitor,ARFGAP1 inhibitor,IMP-1 inh,PHOSPHO1 inh,ASAP1 GAP inh,Calb FLC
O=c1c2c3c(sc2nc2n1CCCCC2)CCCC3,-0.6,-0.6,-2.0,75.6*,3.9,-3.1
COCC#Cc1cnc2c(c1)C(=O)N([C@@H](C)CO)C[C@H](C)[C@H](CN(C)C(=O)c1ccc3c(c1)OCO3)O2,x,-2.9,x,x,4.5,x
O=C(CNS(=O)(=O)c1ccc(Cl)cc1)N1CCN(c2ccc(F)cc2)CC1,x,-16.8,x,x,-8.2,x
S=C(NCCc1ccccc1)N1CCCC1,x,16.0,x,x,7.2,7.8
Cc1ccc(CNc2ccc3nnc(-c4ccccc4)n3n2)cc1,-4.2,-1.7,-2.7,-20.9,1.1,5.3
OCCN1CCN(C(c2cccs2)c2ccc3cccnc3c2O)CC1 (stereo unspecified),0.6,x,-1.0,104.8*,x,x
NC[C@@H]1O[C@H](C23CC4CC(CC(C4)C2)C3)Cc2c1ccc(O)c2O,x,-9.5,x,-0.6,-3.4,101.4*
O=C(NCc1ccco1)c1nn2c(C(F)(F)F)cc(-c3cccs3)nc2c1Cl,2.0,7.7,-1.6,7.8,3.0,-12.9
COc1ccccc1NC(=S)NNC(=O)c1nn(C)cc1Cl,-4.3,6.7,-4.2,71.9*,-5.4,3.4
N#C[C@H](N)[C@H]1O[C@@H](n2ccc(=O)[nH]c2=O)[C@H](O)[C@@H]1O,x,-4.5,x,x,-1.8,x
CC(C)C(=O)N(c1ccc2oc(=O)sc2c1)S(=O)(=O)c1cccs1,-1.0,7.3,-2.5,87.0*,-0.5,-7.5
Cc1cc(Oc2ccccc2)nc(-c2ccccc2O)n1,0.3,-12.9,-2.6,3.6,9.9,104.2*
O=C1Nc2cc(C(=O)N3CCOCC3)ccc2S/C1=C/c1ccccc1F,x,-9.1,x,x,-6.6,x
O=C(N/N=C/c1ccc(OC(=O)c2ccc(Br)cc2)cc1)c1ccncc1,-2.6,-0.6,7.6*,1.5,5.8,1.5
CCn1c(C)cc(/C=C2\NC(=O)N(Cc3ccccc3)C2=O)c1C,-5.4,3.8,-1.9,69.6*,7.2,-0.9
C/C(=N\NC(N)=O)c1ccc(-n2ccnc2)cc1,2.1,2.2,-0.9,40.5,9.1,48.6
COC(=O)C[C@H]1CC[C@@H](NC(=O)Nc2cccc(OC)c2)[C@@H](CO)O1,x,0.5,x,x,18.4,x
Nc1c(C(=O)Nc2ccccc2)sc2nc3c(c(-c4ccco4)c12)CCC3,-1.5,-5.3,-1.1,86.6*,-4.8,-1.9
COCCNC(=O)C1C(=O)Nc2ccccc2C(=O)N1Cc1ccccc1 (stereo unspecified),x,-0.5,x,x,1.9,x
O=C(CSc1nnc(Cc2cccs2)n1CCc1ccccc1)N1CCCc2ccccc21,-4.1,-7.0,-3.8,66.4*,-10.4,-24.3
CCCCCCCCN1C(=O)[C@@H](CC(=O)N2CCSCC2)C[C@@]2(C(=O)OC)C1=C[C@H](C1CCCC1)O[C@@H]2C,x,7.9,x,x,1.6,x
CC(C)[C@H](N)c1nnc(SCC(=O)c2ccc(Cl)cc2)o1,-5.0,5.7,0.5,82.1*,16.3,15.0
CC1(C(=O)Nc2ccc(Cl)c(C(F)(F)F)c2)Cc2c(-c3ccc(C(N)=O)cc3)ccnc2O1 (stereo unspecified),x,20.1,x,x,7.1,x
Cc1[nH]c2ccccc2c1/C=C/C(=O)c1ccncc1,8.5*,9.1,-0.4,32.2,4.0,-1.5
NS(=O)(=O)c1ccc(Oc2ccc(S(N)(=O)=O)cc2)cc1,-5.3,2.2,-4.8,61.5*,5.3,-3.5
